# Variants at the floor of the assay were thinned out.
# B1: tRNA (parent)
# chain: GUUCCGUUGGCGUAAUGGUAACGCGUCUCCCUCCUAAGGAGAAGACUGCGGGUUCGAGUCCCGUACGGAACG
# Variants of: B1
# Experiment: yeast fitness relative to wild type (ratio to wild type); higher = fitter; tRNA-Arg(CCU), competitive growth, 37 C, YPD
# How it was run: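 Start and end populations of a pooled competition were compared by 100-nucleotide paired-end sequencing of gene amplicons. The Saccharomyces cerevisiae strains carried tRNA-Arg(CCU) gene variants at the native genomic locus, synthesised with a 3% per-site mutation rate at 69 sites, and competed in YPD at 37°C for 24 hours in six parallel replicates. Darwinian fitness relative to wild type was based on the change in genotype frequencies. Genotypes required ≥ 100 starting reads, and estimates < 0.5 were set to 0.5.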
row,Variant,yeast fitness
1,C22G C61G C62U,≤ 0.5
2,C22G C61U G68A,≤ 0.5
3,C22G C62A,0.787
4,C22G C62G A65U,0.534
5,C22G C62U A69U,0.591
6,C22G C66A,0.704
7,C22G C66U A69C,0.564
8,C22G C66U A69U,0.685
9,C22G G23A,0.644
10,C22G G23A G38A G68C,0.572
11,C22G G23C A42U,0.573
12,C22G G23C A43C G50C,≤ 0.5
13,C22G G23C A43C G50C A70U,0.517
14,C22G G23C C27A U28C,0.533
15,C22G G23C C27A U28C G67A A70G,≤ 0.5
16,C22G G23C C27A U28C U32C,≤ 0.5
17,C22G G23C G39A A45C C49U C61U G68A,≤ 0.5
18,C22G G23C G50C C55A C60A,≤ 0.5
19,C22G G25A A37U G39A U47A,≤ 0.5
20,C22G G25A C61U,0.647
21,C22G G25A G50U,0.593
22,C22G G25C A37G A65U,0.576
23,C22G G38A,0.776
24,C22G G38C C55G,≤ 0.5

row,Variant,yeast fitness
1,C22G G38C C60U,≤ 0.5
2,C22G G38U A42U,≤ 0.5
3,C22G G39A,0.773
4,C22G G39A A70G,0.599
5,C22G G39C,0.823
6,C22G G41A C61G,≤ 0.5
7,C22G G41A C62A G63C,0.615
8,C22G G41C G52A,≤ 0.5
9,C22G G44C,0.942
10,C22G G44C C60U,0.762
11,C22G G44C U53A,≤ 0.5
12,C22G G48C,0.811
13,C22G G50A U59C,≤ 0.5
14,C22G G50U,0.873
15,C22G G50U A57G,≤ 0.5
16,C22G G51A,0.749
17,C22G G51A A57U,≤ 0.5
18,C22G G51A A70U,0.665
19,C22G G51A C60U A70U,0.637
20,C22G G51C,0.738
21,C22G G51C G58A,≤ 0.5
22,C22G G52A C55U,≤ 0.5
23,C22G G52A U53A,≤ 0.5
24,C22G G52A U64C,0.537

row,Variant,yeast fitness
1,C22G G52C G58C A65U,0.592
2,C22G G52C G68C,≤ 0.5
3,C22G G56A,1.07
4,C22G G58C,0.971
5,C22G G58C C61U,0.616
6,C22G G63A,0.891
7,C22G G63A G68U,≤ 0.5
8,C22G G63C G68U,0.52
9,C22G G67C,0.97
10,C22G G68C,0.696
11,C22G G68U,0.865
12,C22G U26C,0.971
13,C22G U26C C33U A37U A40C G63C,≤ 0.5
14,C22G U26G C27G U53A,≤ 0.5
15,C22G U26G C66U,≤ 0.5
16,C22G U28A C31G C55A G68C,0.539
17,C22G U28A G44A,≤ 0.5
18,C22G U28C C31G,0.6
19,C22G U32C,1
20,C22G U32C A42C G48C C55G,≤ 0.5
21,C22G U32C G38C C60U,≤ 0.5
22,C22G U32C G58A,0.654
23,C22G U32C U54A G68A,≤ 0.5
24,C22G U32G,0.626

row,Variant,yeast fitness
1,C22G U32G G48A G52A,≤ 0.5
2,C22G U35A A57G C62A,0.567
3,C22G U35A G58A G67U,≤ 0.5
4,C22G U35A U47C C55U,≤ 0.5
5,C22G U35A U47C C55U A69C,0.542
6,C22G U35C C46U C55G,≤ 0.5
7,C22G U35C G50C,≤ 0.5
8,C22G U47A,0.754
9,C22G U47A C49U,0.638
10,C22G U47A U54A C61G,≤ 0.5
11,C22G U47C,0.89
12,C22G U47C A65U,0.64
13,C22G U47C G50A,≤ 0.5
14,C22G U47G,0.597
15,C22G U47G A65C,≤ 0.5
16,C22G U53A,0.673
17,C22G U53G,0.503
18,C22G U53G C55U,≤ 0.5
19,C22G U54A,0.591
20,C22G U54A C55U,≤ 0.5
21,C22G U54A C55U C66A,≤ 0.5
22,C22G U54C,0.775
23,C22G U59C,0.864
24,C22G U64A,0.696

row,Variant,yeast fitness
1,C22U A36C A45C,≤ 0.5
2,C22U A36C A65U G67C,≤ 0.5
3,C22U A36C C49U A65G,0.528
4,C22U A36C C55U U59A,≤ 0.5
5,C22U A36C C66A,≤ 0.5
6,C22U A36G,0.948
7,C22U A36G C55A,≤ 0.5
8,C22U A36G G51A C66U,0.588
9,C22U A36G G51C,≤ 0.5
10,C22U A36U C49U G58C,0.575
11,C22U A37C G44A G63C,≤ 0.5
12,C22U A37G,0.662
13,C22U A37G A45U G52A,0.588
14,C22U A37G G48C,0.54
15,C22U A37U G50C,0.634
16,C22U A37U G50C C66U,0.697
17,C22U A37U G52C C61G C66A,≤ 0.5
18,C22U A40C,0.7
19,C22U A40C C62U,0.648
20,C22U A40C C66U,0.523
21,C22U A40C G58C A69U,≤ 0.5
22,C22U A40G A43U C46G C49G C62U U64C,≤ 0.5
23,C22U A40G C61U U64G A69U,≤ 0.5
24,C22U A40G G63C G67C A69U,≤ 0.5

row,Variant,yeast fitness
1,C22U A40U,0.642
2,C22U A40U A43G A65U,0.536
3,C22U A40U A57U A69U,≤ 0.5
4,C22U A40U A65U,≤ 0.5
5,C22U A40U C61A G68A,≤ 0.5
6,C22U A42C,0.808
7,C22U A42G,0.794
8,C22U A42G A45C,≤ 0.5
9,C22U A42G A45C C55G,≤ 0.5
10,C22U A42G C55G,0.567
11,C22U A42G C61U,0.612
12,C22U A42U,0.749
13,C22U A42U G51C C62U A70U,0.505
14,C22U A43C,0.712
15,C22U A43C U53C C62G,≤ 0.5
16,C22U A43G A45C C46G G63A,0.635
17,C22U A43G A57U,0.59
18,C22U A43U C49U C55G C61U,0.534
19,C22U A43U C55G C61U,0.659
20,C22U A45C,0.75
21,C22U A45C G50A,0.698
22,C22U A45G G56C,0.602
23,C22U A45G G58C,0.608
24,C22U A45U,0.909

row,Variant,yeast fitness
1,C22U A45U A69U,0.804
2,C22U A45U C49A,≤ 0.5
3,C22U A57U C66U,0.553
4,C22U A65C,0.708
5,C22U A65G,0.835
6,C22U A65U,0.748
7,C22U A70U,0.842
8,C22U C24A A42U C61U,0.562
9,C22U C24A A43C C55U,≤ 0.5
10,C22U C24A A43U A57G,≤ 0.5
11,C22U C24A C27U A43C,≤ 0.5
12,C22U C24A C29A A36C,≤ 0.5
13,C22U C24A G25U A42G,≤ 0.5
14,C22U C24A G56A A70U,≤ 0.5
15,C22U C24G,0.583
16,C22U C24G A36C A70C,≤ 0.5
17,C22U C24G A65U,≤ 0.5
18,C22U C24G A69C,0.539
19,C22U C24G C30G G41C,≤ 0.5
20,C22U C24G C30U G44A G56A,≤ 0.5
21,C22U C24G C34U A37G G44A,≤ 0.5
22,C22U C24G C55U A65G,≤ 0.5
23,C22U C24G C61A,0.53

# From the RNAGym collection of RNA variant scans (doi:10.1126/science.aae0568)
